Results as given in ChEMBL document CHEMBL1255177, “Search for influence of spatial properties on affinity at α1-adrenoceptor subtypes for phenylpiperazine derivatives of phenytoin” (Bioorg Med Chem Lett, 2010).

Assays:
[1] = molecular target: T1, Alpha-1D adrenergic receptor (Rattus norvegicus, UniProt P23944); assay: Antagonist activity at adrenergic Alpha-1D receptor in rat aorta; type: functional, tissue-based; conditions: read-out: pA2 (converted)
T1 sequence (P23944 whole entry): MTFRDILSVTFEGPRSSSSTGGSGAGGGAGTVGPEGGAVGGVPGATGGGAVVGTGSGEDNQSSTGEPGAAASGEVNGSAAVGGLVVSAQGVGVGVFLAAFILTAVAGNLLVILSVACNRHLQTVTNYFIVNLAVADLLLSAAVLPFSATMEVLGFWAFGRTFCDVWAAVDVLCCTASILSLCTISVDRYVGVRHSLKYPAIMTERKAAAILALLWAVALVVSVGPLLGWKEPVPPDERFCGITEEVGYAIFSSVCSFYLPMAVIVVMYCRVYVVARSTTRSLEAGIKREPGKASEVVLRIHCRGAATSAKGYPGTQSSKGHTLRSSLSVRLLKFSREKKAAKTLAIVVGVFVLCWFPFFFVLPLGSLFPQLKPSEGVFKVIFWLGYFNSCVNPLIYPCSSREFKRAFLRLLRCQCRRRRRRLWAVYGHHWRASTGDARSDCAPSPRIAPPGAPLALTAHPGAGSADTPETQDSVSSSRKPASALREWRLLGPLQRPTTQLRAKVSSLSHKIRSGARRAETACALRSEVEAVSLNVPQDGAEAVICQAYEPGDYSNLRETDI
Method in brief: (§1)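 Isolated tissues: guinea pig spleen (α1B), rat aorta (α1D), rat tail artery (α1A). Two cumulative noradrenaline concentration-response curves per tissue, 60 min apart, without then with antagonist. Apparent pA2 = −log[B] + log(r − 1), where r is the ratio of agonist EC50 with and without antagonist. EC50 taken at the curve midpoint. Means ± SEM, 4–8 separate experiments.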

[2] = molecular target: T2, Alpha-1A adrenergic receptor (Rattus norvegicus, UniProt P43140); assay: Antagonist activity at adrenergic alpha1A receptor in rat tail artery; type: functional, tissue-based; conditions: read-out: pA2 (converted); method in brief: as §1
T2 sequence (P43140 whole entry): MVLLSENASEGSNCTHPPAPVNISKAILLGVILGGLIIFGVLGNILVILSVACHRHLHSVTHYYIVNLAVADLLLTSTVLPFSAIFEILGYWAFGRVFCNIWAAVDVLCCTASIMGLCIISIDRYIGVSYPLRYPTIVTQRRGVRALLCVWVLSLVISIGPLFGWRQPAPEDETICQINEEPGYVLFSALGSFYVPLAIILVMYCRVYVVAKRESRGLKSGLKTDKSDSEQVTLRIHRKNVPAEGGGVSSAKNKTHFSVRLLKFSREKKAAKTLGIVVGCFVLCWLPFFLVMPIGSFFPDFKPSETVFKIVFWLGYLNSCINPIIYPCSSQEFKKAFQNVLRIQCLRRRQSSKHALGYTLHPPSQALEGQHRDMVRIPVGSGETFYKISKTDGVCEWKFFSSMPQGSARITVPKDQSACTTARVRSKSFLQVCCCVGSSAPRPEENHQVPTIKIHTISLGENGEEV

[3] = molecular target: Alpha-1 adrenergic receptor (Rattus norvegicus); assay: Binding affinity to adrenergic alpha1 receptor in rat brain
[4] = molecular target: Alpha-1B adrenergic receptor (Cavia porcellus); assay: Antagonist activity at adrenergic Alpha-1B receptor in guinea pig spleen; conditions: read-out: pA2 (converted)

SMILES | Kb [1] [nM] | Kb [2] [nM] | Ki [3] [nM] | Kb [4] [nM]
CCOC(=O)C(C)N1C(=O)N(CC(O)CN2CCN(c3ccccc3OC)CC2)C(c2ccccc2)(c2ccccc2)C1=O (centres undefined) | 70.8 | – | – | –
COc1ccccc1N1CCN(CC(O)CN2C(=O)NC(=O)C2(c2ccccc2)c2ccccc2)CC1 (centres undefined) | 112 | – | – | –
COC(=O)C(C)N1C(=O)N(CC(O)CN2CCN(c3ccccc3OC)CC2)C(c2ccccc2)(c2ccccc2)C1=O (centres undefined) | 347 | 155 | 105 | 851
CN1C(=O)N(CC(O)CN2CCN(c3ccccc3F)CC2)C(c2ccccc2)(c2ccccc2)C1=O (centres undefined) | 245 | 891 | 562 | 1820
CCOC(=O)CN1C(=O)N(CC(O)CN2CCN(c3ccccc3OC)CC2)C(c2ccccc2)(c2ccccc2)C1=O (centres undefined) | 1350 | – | – | –
COC(=O)CN1C(=O)N(CC(O)CN2CCN(c3ccccc3)CC2)C(c2ccccc2)(c2ccccc2)C1=O (centres undefined) | 4370 | – | – | –
CCOc1ccccc1N1CCN(CC(O)CN2C(=O)N(C(C)C(=O)OC)C(=O)C2(c2ccccc2)c2ccccc2)CC1 (centres undefined) | 269 | – | – | –
COC(=O)CN1C(=O)N(CC(O)CN2CCN(c3ccccc3OC)CC2)C(c2ccccc2)(c2ccccc2)C1=O (centres undefined) | 295 | 224 | 200 | 1260
CCOc1ccccc1N1CCN(CC(O)CN2C(=O)N(C)C(=O)C2(c2ccccc2)c2ccccc2)CC1 (centres undefined) | 195 | – | – | –
COc1ccccc1N1CCN(CC(O)CN2C(=O)N(C)C(=O)C2(c2ccccc2)c2ccccc2)CC1 (centres undefined) | 141 | – | – | –
